Assay results taken from ChEMBL document CHEMBL5149984, “Discovery of HN37 as a Potent and Chemically Stable Antiepileptic Drug Candidate” (J Med Chem, 2021).

Tests used:
Mus musculus [1] = test: Anticonvulsant activity in MES induced Kunming mouse model of seizure at 60 mg/kg, po; format: functional
In short: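 MES test in male KM mice. Compounds freshly suspended in 0.5% CMC-Na and given by gavage at 20 mL/kg; 160 V stimulus through ear clips. Protection scored as absence of hindlimb tonic extension; time course at 0.25, 0.5, 1 and 2 h, otherwise tested at 1 h. ED50 from dose−response by nonlinear regression; Fisher's exact test versus vehicle.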

[2] = target: T1, Potassium voltage-gated channel subfamily KQT member 4 (Homo sapiens) (UniProt P56696); test: Agonist activity at human KCNQ4 channel expressed in CHO cells assessed as shift of half voltage of maximal activation at 10 uM by patch clamp method; format: cell-based; conditions: filed as agonist
T1 sequence (whole entry): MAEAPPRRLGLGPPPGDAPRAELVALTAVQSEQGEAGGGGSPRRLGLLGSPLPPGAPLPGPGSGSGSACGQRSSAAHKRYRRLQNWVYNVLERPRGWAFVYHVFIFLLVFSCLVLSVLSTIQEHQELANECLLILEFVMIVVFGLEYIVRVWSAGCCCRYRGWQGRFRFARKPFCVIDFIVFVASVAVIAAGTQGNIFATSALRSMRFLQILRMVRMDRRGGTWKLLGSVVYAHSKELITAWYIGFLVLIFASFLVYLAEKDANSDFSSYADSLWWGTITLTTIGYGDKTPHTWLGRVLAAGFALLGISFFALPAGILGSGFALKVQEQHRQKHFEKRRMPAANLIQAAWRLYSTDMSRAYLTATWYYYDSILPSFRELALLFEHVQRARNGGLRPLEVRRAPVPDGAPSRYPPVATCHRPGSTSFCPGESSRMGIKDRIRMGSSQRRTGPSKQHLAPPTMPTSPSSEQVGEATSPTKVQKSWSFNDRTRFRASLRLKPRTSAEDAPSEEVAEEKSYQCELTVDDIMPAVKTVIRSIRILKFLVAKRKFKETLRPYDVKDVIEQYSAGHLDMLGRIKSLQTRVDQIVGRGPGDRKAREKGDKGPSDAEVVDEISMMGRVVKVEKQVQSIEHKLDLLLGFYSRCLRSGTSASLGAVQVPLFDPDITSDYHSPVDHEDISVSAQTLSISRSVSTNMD
In short: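 Whole-cell patch clamp at room temperature on CHO cells (DMEM/F12, 10% FBS) transiently co-transfected with EGFP and hKCNQ1, rKCNQ2, rKCNQ3 A278T, hKCNQ4 or hKCNQ5; KCNQ2/3 at 1:1 cDNA ratio. Pipette solution 145 mM KCl, 5 mM MgATP, pH 7.3; bath 140 mM NaCl, 5 mM KCl, pH 7.4, under perfusion. V1/2 from Boltzmann fits; I/I0 is current amplitude with versus without compound; n = 4−6.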

[3] = Neurotoxicity in Kunming mouse assessed as motor impairment rate at 300 mg/kg, po after 1 hr by rotarod test; format: toxicity, organism-based; conditions: in vivo
In short: (§1)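 Male KM mice dosed intragastrically with compound freshly suspended in 0.5% CMC-Na. Rotarod performance scored 1 h after dosing as the fraction of animals showing motor impairment. Fisher's exact test versus vehicle; TD50 from nonlinear dose−response fit.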

Mus musculus [4] = test: Anticonvulsant activity in pentylenetetrazol induced Kunming mouse model of seizure at 30 mg/kg, po after 1 hr; format: functional
In short: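 sc-PTZ test in male KM mice. Compound suspended in 0.5% CMC-Na and given orally 1 h before PTZ (freshly dissolved in normal saline, 100 mg/kg). Protection against clonic seizures scored; ED50 by nonlinear regression.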

[5] = Metabolic stability in mouse liver microsomes assessed as half life; format: ADME, Microsome
Cytochrome P450 3A4 = Cytochrome P450 3A4 (Homo sapiens, UniProt P08684); test: Time dependent inhibition of human liver microsome CYP3A4 preincubated for 0.5 hrs in presence or absence of NADPH followed by testosterone addition by LC-MS/MS method; format: ADME, microsomes
In short: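 Human liver microsomes preincubated 0.5 h with 0.10–50 μM test compound, with or without NADPH, then CYP-specific probe substrate added and incubation continued. Metabolite measured by LC-MS/MS; % activity remaining relative to no-compound control; IC50 fitted by Probit model. For CYP3A4, midazolam 1′-hydroxylation and testosterone 6β-hydroxylation were read separately.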

CYP2C8 = CYP2C8 (Homo sapiens, UniProt P10632); test: Inhibition of human liver microsome CYP2C8 at 0.10 to 50 uM preincubated with NADPH for 0.5 hrs followed by substrate addition by LC-MS/MS method relative to control; format: ADME; conditions: liver microsomes, dose 0.1-50 µM
[6] = Ratio of AUC(0 to t) in Kunming mouse brain to plasma at 5 mg/kg, po measured upto 24 hrs by LC-MS/MS method; format: ADME, organism-based; conditions: brain and plasma
In short: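 Male KM mice (18−24 g) fasted 12 h before and 2 h after dosing, given 5 mg/kg orally in 5% DMSO/5% Tween 80/90% normal saline (n = 3 per time point). Aortic blood taken at 0.25–24 h and whole brain collected. Acetonitrile extraction with internal standard, then LC−MS/MS. Bioavailability calculated against the 2 mg/kg i.v. arm.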

[7] = Half life in Sprague-Dawley rat at 6 mg/kg, po measured upto 24 hrs by LC-MS/MS method; format: ADME, organism-based; conditions: in vivo
In short: (§2)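 Male SD rats (180−220 g) given single oral doses of 2, 6 and 20 mg/kg; handled as in the mouse PK study (fasted 12 h before and 2 h after dosing, 5% DMSO/5% Tween 80/90% saline formulation). In a separate 6 mg/kg p.o. set, blood and brain were sampled together. Plasma and brain levels by LC−MS/MS.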

[8] = AUC(0 to t) in Sprague-Dawley rat brain at 6 mg/kg, po measured upto 24 hrs by LC-MS/MS method; format: ADME, organism-based; parameters: dose 6 mg/kg, time < 24 hrs, route po
In short: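 Separate experiment in male SD rats given 6 mg/kg orally; blood and brain concentrations measured concurrently. Samples extracted with acetonitrile (brain homogenized in 10 volumes acetonitrile and sonicated) and analysed by LC−MS/MS; AUC0−t by trapezoidal method.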

[9] = AUC(0 to t) in Kunming mouse brain at 5 mg/kg, po measured upto 24 hrs by LC-MS/MS method; format: ADME, organism-based; parameters: dose 5 mg/kg, time < 24 hrs, route po
In short: (§3)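 KM male mice (18−24 g), fasted 12 h before and 2 h after dosing. HN37 given orally at 5 mg/kg in 5% DMSO/5% Tween 80/90% saline, or iv at 2 mg/kg after dilution in saline with 1% Tween 80; n = 3 per time point. Blood sampled 0.25–24 h (from 0.083 h after iv); whole brain taken after oral dosing. Plasma and brain extracted with acetonitrile, quantified by LC−MS/MS; AUC0−t by trapezoidal method.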

[10] = AUC(0 to t) in Kunming mouse plasma at 5 mg/kg, po measured upto 24 hrs by LC-MS/MS method; format: ADME, organism-based; parameters: dose 5 mg/kg, time < 24 hrs, route po; in short: as §3
[11] = Neurotoxicity in Kunming mouse assessed as motor impairment rate at 200 mg/kg, po after 1 hr by rotarod test; format: toxicity, organism-based; conditions: in vivo; in short: as §1
[12] = Cmax in Sprague-Dawley rat blood at 6 mg/kg, po measured upto 24 hrs by LC-MS/MS method; format: ADME, organism-based; parameters: time < 24 hrs, dose 6 mg/kg, route po; in short: as §2
CYP1A2 = CYP1A2 (Homo sapiens, UniProt P05177); test: Inhibition of human liver microsome CYP1A2 at 0.10 to 50 uM preincubated with NADPH for 0.5 hrs followed by substrate addition by LC-MS/MS method relative to control; format: ADME; conditions: liver microsomes, dose 0.1-50 µM
CYP1A2, sequence (P05177 whole entry): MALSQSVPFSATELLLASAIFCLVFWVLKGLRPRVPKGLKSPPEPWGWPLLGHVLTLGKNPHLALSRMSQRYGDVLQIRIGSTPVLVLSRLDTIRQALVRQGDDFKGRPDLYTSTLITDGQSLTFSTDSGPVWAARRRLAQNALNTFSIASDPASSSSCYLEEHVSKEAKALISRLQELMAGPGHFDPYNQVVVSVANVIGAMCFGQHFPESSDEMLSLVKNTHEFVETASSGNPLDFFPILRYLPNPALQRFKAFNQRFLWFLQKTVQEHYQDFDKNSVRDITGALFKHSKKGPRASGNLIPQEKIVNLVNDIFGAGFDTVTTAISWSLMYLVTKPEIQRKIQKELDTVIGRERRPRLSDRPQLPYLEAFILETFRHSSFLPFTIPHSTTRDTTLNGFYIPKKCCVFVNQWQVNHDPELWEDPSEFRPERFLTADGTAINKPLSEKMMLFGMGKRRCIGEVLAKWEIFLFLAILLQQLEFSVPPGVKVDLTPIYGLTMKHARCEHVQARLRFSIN

CYP2C8, sequence (P10632 whole entry): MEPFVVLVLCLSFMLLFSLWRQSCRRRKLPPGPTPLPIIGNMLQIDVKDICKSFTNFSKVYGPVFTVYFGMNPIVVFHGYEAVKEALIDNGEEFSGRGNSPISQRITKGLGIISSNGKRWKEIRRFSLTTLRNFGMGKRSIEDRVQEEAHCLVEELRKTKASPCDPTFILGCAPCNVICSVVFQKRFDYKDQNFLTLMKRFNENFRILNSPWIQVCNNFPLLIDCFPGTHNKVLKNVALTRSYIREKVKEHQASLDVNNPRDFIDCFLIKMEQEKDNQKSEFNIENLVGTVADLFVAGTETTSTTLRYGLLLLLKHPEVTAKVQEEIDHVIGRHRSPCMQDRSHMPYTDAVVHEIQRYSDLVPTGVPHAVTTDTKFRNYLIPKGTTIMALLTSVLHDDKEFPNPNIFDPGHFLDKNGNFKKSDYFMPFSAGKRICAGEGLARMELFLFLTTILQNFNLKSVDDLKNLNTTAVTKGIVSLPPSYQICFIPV
Cytochrome P450 3A4, sequence (P08684 whole entry): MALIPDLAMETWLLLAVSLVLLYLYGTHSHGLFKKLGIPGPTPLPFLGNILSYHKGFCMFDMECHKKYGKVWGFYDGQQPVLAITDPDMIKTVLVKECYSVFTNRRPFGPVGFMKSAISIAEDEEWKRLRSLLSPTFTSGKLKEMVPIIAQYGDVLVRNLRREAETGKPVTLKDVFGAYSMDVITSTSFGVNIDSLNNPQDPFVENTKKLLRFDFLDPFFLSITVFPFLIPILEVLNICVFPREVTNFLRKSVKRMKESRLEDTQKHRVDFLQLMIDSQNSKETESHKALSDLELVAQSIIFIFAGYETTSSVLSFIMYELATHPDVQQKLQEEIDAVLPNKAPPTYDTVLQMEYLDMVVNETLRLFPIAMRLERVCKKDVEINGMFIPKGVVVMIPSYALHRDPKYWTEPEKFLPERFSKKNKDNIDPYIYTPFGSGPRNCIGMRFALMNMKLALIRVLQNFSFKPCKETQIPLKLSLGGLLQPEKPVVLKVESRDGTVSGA

Compound	Activity (Mus musculus [1]) [%]	Activity [2] [mV]	Activity [3] [%]	Activity (Mus musculus [4]) [%]	half-life [5] [h]	IC50 (Cytochrome P450 3A4) [µM]	inhibition at 0.5 h, up to 50 µM (CYP2C8) [%]	Kp at 24 h [6]	half-life [7] [h]	AUC(0-t) at 24 h [8] [ng·h/mL]	AUC(0-t) at 24 h [9] [ng·h/mL]	AUC(0-t) at 24 h [10] [ng·h/mL]	Activity [11] [%]	Cmax [12] [ng/mL]	inhibition at 0.5 h, up to 50 µM (CYP1A2) [%]
CCOC(=O)Nc1ccc(NCc2ccc(F)cc2)cc1N [EZOGABINE]	62.5	-34.1	100	50											
C#CCN(Cc1ccc(F)cc1)c1cc(C)c(NC(=O)OC)c(C)c1					0.208	> 50	< 25	2.23	2.36	1520	716	321	100	162	< 25
